Measurements taken from ChEMBL document CHEMBL1124311, “Synthesis and antiallergy activity of 4-(diarylhydroxymethyl)-1-[3-(aryloxy)propyl]piperidines and structurally related compounds” (J Med Chem, 1989).
pIC50: −log10 of the molar value. Activity calls are given as the source filed them. The rule behind the calls is not given here.

Key:
Cavia porcellus [1] = organism: Cavia porcellus; assay: Oal antiallergy activity in the guinea pig anaphylaxis (GPA) model of, at a pretreatment time of 5 h; assay type: functional; settings: read-out: PD50
How it was run: (§1)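 Fasted, sensitized Dunkin-Hartley guinea pigs, randomized into control (N = 8) and test (N = 4) groups, dosed by gavage at 10 mL/kg in 0.5% Tween 80 in water; theophylline 100 mg/kg po as reference. At the stated pretreatment time, each animal was exposed to aerosolized 1% (w/v) egg albumin at 10 L air/min for up to 5 min. Protection meant no collapse within 5 min. PD50 was calculated by Litchfield–Wilcoxon.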

Histamine H1 receptor = Histamine H1 receptor (Cavia porcellus, UniProt P31389); assay: Inhibitory activity against Tritiated [3H]- mepyramine binding to Histamine H1 receptor in guinea pig cerebral cortex; assay type: tissue-based
How it was run: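 Guinea pig (Dunkin-Hartley) cerebral cortex homogenised in cold 50 mM Na-K phosphate pH 7.5, washed by repeated 48000g spins, membranes resuspended at 30 mL buffer/g wet tissue. Incubated with 1.5 nM (final) [3H]mepyramine for 20 min at 25 °C. Stopped by cold-buffer washing and GF/B filtration, then scintillation counting. Six concentrations (1e-5 to 1e-10 M) in triplicate. IC50 from regression of logit % control binding vs log concentration.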

Cavia porcellus [2] = organism: Cavia porcellus; assay: Oal antiallergy activity in the guinea pig anaphylaxis (GPA) model, at a pretreatment time of 24 h; assay type: functional; settings: read-out: PD50; how it was run: as §1
Rattus norvegicus [3] = assay: Oral antiallergy activity in the passive foot anaphylaxis (PFA) model of rat, at a dose of 1.0 (mg/kg);not significantly different from negative control group; assay type: functional, organism-based
Rattus norvegicus [4] = assay: Oral antiallergy activity in the passive foot anaphylaxis (PFA) model of rat, at a dose of 3.16 (mg/kg); Activity between positive and negative control groups; assay type: functional, organism-based
Rattus norvegicus [5] = assay: Oral antiallergy activity in the passive foot anaphylaxis (PFA) model of rat, at a dose of 10 (mg/kg); Activity greater than positive control group; assay type: functional, organism-based
Rattus norvegicus [6] = assay: Oral antiallergy activity in the passive foot anaphylaxis (PFA) model of rat, at a dose of 10 (mg/kg); Not significantly different from negative control group; assay type: functional, organism-based
Rattus norvegicus [7] = assay: Oral antiallergy activity in the passive foot anaphylaxis (PFA) model of rat, at a dose of 3.16 (mg/kg); - indicates not significantly different from negative control group.; assay type: functional, organism-based
Rattus norvegicus [8] = assay: Oral antiallergy activity in the passive foot anaphylaxis (PFA) model of rat, at a dose of 1.0 (mg/kg); not significantly different from negative control group; assay type: functional, organism-based
Rattus norvegicus [9] = assay: Oral antiallergy activity in the passive foot anaphylaxis (PFA) model of rat, at a dose of 10 (mg/kg); Activity equal to positive control group; assay type: functional, organism-based
Rattus norvegicus [10] = organism: Rattus norvegicus; assay: Oral antiallergy activity in the passive foot anaphylaxis (PFA) model of rat, at a dose of 3.16; Activity equal to positive control group; assay type: functional, organism-based
Rattus norvegicus [11] = assay: Oral antiallergy activity in the passive foot anaphylaxis (PFA) model of rat, at a dose of 10 (mg/kg); not significantly different from negative control group; assay type: functional, organism-based
Cavia porcellus [12] = organism: Cavia porcellus; assay: Oral antiallergy activity in the guinea pig anaphylaxis (GPA) model of, at a pretreatment time of 6 h; assay type: functional; settings: read-out: PD50; how it was run: as §1
Cavia porcellus [13] = organism: Cavia porcellus; assay: Oral antiallergy activity in the guinea pig anaphylaxis (GPA) model, at a pretreatment time of 1 h; assay type: functional; settings: read-out: PD50; how it was run: as §1

Histamine H1 receptor, sequence (P31389 whole entry): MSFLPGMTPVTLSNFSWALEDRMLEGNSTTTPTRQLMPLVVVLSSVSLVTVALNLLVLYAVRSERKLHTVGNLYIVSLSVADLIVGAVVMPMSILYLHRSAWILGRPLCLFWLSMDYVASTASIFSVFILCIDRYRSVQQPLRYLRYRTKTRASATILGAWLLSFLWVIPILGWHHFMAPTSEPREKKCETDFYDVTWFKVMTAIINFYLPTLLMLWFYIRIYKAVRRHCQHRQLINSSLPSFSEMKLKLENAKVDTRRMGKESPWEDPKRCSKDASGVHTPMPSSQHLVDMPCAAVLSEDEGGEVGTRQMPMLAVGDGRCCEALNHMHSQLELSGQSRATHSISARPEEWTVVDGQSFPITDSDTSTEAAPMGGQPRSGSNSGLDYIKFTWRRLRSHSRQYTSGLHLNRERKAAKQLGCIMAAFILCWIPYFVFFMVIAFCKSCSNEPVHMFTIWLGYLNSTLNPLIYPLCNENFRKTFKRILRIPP

Question: What does the source list for `O=c1[nH]c2ccccc2n1CCCN1CCN(C(c2ccccc2)c2ccccc2)CC1` [OXATOMIDE]?
Answer: ED50 (Cavia porcellus [1]): 1 mg/kg; pIC50 (Histamine H1 receptor): 8.05; ED50 (Cavia porcellus [2]): 10 mg/kg

Question: Which results are given for `CS(=O)(=O)Nc1ccc(OCCCN2CCC(C(O)(c3ccc(F)cc3)c3ccc(F)cc3)CC2)cc1`?
Answer: PFA (Rattus norvegicus [3]): Activity between positive and negative control groups; PFA (Rattus norvegicus [4]): Activity between positive and negative control groups; PFA (Rattus norvegicus [5]): Activity between positive and negative control groups

Question: For `COc1cc(C(C)=O)ccc1OCCCN1CCC(C(O)c2ccccc2)CC1` (centres undefined), which PFA (Rattus norvegicus [6]) is on record?
Answer: Its PFA is “Not significantly different from negative control group”.

Question: With `OC(c1ccc(F)cc1)(c1ccc(F)cc1)C1CCN(CCCCc2ccccc2)CC1` as the molecule, how does the PFA (Rattus norvegicus [7]) read?
Answer: Its PFA is “Not significantly different from negative control group”.

Question: Which results are given for `Cc1ccc(OCCCN2CCC(C(O)(c3ccc(F)cc3)c3ccc(F)cc3)CC2)cc1`?
Answer: PFA (Rattus norvegicus [8]): Activity equal to positive control group; PFA (Rattus norvegicus [9]): Activity equal to positive control group; PFA (Rattus norvegicus [10]): Activity equal to positive control group

Question: `CC(C)(C)c1ccc(C(O)CCCN2CCC(C(O)(c3ccccc3)c3ccccc3)CC2)cc1` (centres undefined) [TERFENADINE] was tested. Which PFA (Rattus norvegicus [11]) did it give?
Answer: Its PFA is “inactive”.

Question: And the ED50 (Cavia porcellus [12])?
Answer: The ED50 was 3.2 mg/kg.

Question: What about the ED50 (Cavia porcellus [13]) of the same molecule?
Answer: Its ED50 is 1 mg/kg.
